# Assay outcomes as filed in PubChem.
# Beta cell apopt – inhibitors of cytokine-induced beta cell apoptosis, primary screen, luminescence. AID 435005, 2010. 300,000 compounds, 0.8% hits. INS-1E cytokine-induced death, ATP luminescence, 48 h; percent of positive-control rescue, neutral wells zero. protection from apoptosis, % (concentration not given with the values);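 active = Every replicate reaches about 75%, or at least half do and their mean reaches it too, limit read from the data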;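 note: 0% = cytokine-treated negative control wells and 100% = positive control rescue; higher means more ATP so stronger rescue from cytokine killing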
# CSC inhib – cancer stem cell viability inhibitors, primary screen, luminescence. 300,000 compounds, 1.1% hits. cancer stem cell-like cells viability. inhibition, % at 7.5 µM; in the data active = inhibition above about 75%; tested in HMLE shEcad cells
# T cruzi inh – inhibitors of intracellular T. cruzi growth, primary screen, luminescence, NIH3T3 host cells; T. cruzi beta-gal in NIH3T3, 90 h; inhibition, % (concentration not given with the values); 300,000 compounds, 1.4% hits;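 active = mean inhibition across valid replicates above about 55%, limit read from the data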;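 note: signal also drops with host cell toxicity which is not excluded here; 0% = plate median of DMSO wells and 100% = zero luminescence signal; higher percent means less beta-gal luminescence so fewer parasites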
#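 Material: NIH/3T3 host cells with β-galactosidase reporter T. cruzi; Input: 5,000 host fibroblasts per well; Medium: DMEM, 2% fetal bovine serum; Compound: 50 nL DMSO compound solution per well; Schedule: 3 h host attachment, then at least 90 h co-culture; Detection: luminescent β-galactosidase signal after 60 min lysis.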
# L major viab – Leishmania major promastigote growth inhibition, primary screen; Leishmania major promastigotes, resazurin fluorescence viability; AID 1063, 2008; 200,000 compounds, 9% hits; inhibition, % at 10 µM; in the data active = inhibition above about 50%;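 note: promastigotes grown with compound for 44 hours at 28 °C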
# Mdm2-MdmX inh – inhibitors of human Mdm2-MdmX association, primary screen, cell-based, luminescence, split luciferase, SaOS-2, uHTS | Protein Mdm4 (Homo sapiens) + E3 ubiquitin-protein ligase Mdm2 (Homo sapiens), … | SaOS-2 split-luciferase Mdm2/MdmX complementation | inhibition, % at 8 µM | 330,000 compounds, 3% hits | AID 485346, 2010;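 active = inhibition of at least 50% at 8 µM in the primary screen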
# SKKanGAS inh – S. pyogenes SKKanGAS growth inhibitors in kanamycin, primary screen, streptokinase expression inhibitor project, SKKanGAS strain, BacTiter-Glo luminescence; 300,000 compounds, 1.3% hits; 6 h; inhibition, % at 7.5 µM;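 active = mean replicate score, as percent of positive control median, at least 50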;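 note: strain carries kanamycin resistance gene driven by streptokinase promoter and grows in 40 µg/ml kanamycin; loss of luminescence reflects streptokinase promoter inhibition or plain growth inhibition; 0% = median of DMSO wells and 100% = positive control at its reference dose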
# Mdm2 MdmX conf – Mdm2-MdmX complex disruptors, retested hits, confirmation, luminescence, single concentration; AID 489028, 2010; 10,000 compounds, 55% hits; inhibition, % at 8 µM; shares compounds with Mdm2-MdmX inh; Mdm2-MdmX binding, luminescent assay; in the data active = inhibition above about 40%
# FLuc counter – full-length luciferase signal inhibition, confirmation, counter-screen for Mdm2/MdmX interaction inhibitor project, cell-based, single concentration, SaOS-2; inhibition, % at 8 µM; shares compounds with Mdm2-MdmX inh; 6,200 compounds, 77% hits; SaOS-2 full-length luciferase counterscreen, luminescence;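 active = mean inhibition at 8 µM reaching about 37%, which flags the compound as non-specific, limit read from the data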;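 note: p53-null SaOS-2 cells with luciferase driven by a doxycycline-inducible promoter; compound on cells about two nights before reading with doxycycline added after day one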
# * marks the source's active call; other numbers are inactive results; u = inconclusive; x = not tested or not shown. Shown are actives, neighbours in structure and some others; about 9.4% of the full set was active somewhere.
SMILES,Beta cell apopt,CSC inhib,T cruzi inh,L major viab,Mdm2-MdmX inh,SKKanGAS inh,Mdm2 MdmX conf,FLuc counter
COc1ccccc1CNC(=O)OCc1nccnc1C(=O)Nc1ccc(Br)cn1,-8.8,-1.3,2.1,x,54.6*,-2.3,-6.8,x
COc1ccc(-n2ncc3c(N4CCN(c5cc(C)ccc5C)CC4)ncnc32)cc1,6.2,8.9,23.6,-3.9,2.9,-7.0,x,x
O=C(NCc1cc(C(F)(F)F)ccc1Cl)c1cccc2c1C(=O)c1ccc(Cl)cc1S2(=O)=O,9.3,x,x,x,54.2*,x,1.4,x
C=CCn1cc(/C=C/c2cc[n+](C)cc2)c2ccccc21,79.9*,25.6,55.0*,x,65.5*,-6.7,42.1*,76.2*
N#C/C(=C(\O)Cc1ccccc1)c1nc2ccccc2[nH]1,8.9,-7.9,-29.1,-2.4,54.8*,-0.7,9.9,x
N#C/C(=C(/O)c1ccc([N+](=O)[O-])s1)c1nc2ccccc2[nH]1,54.3,48.4,54.7*,x,89.2*,15.2,82.9*,68.2*
CCC(=O)N1c2ccccc2C(N(C(C)=O)c2ccccc2)CC1C (centres undefined),x,-16.9,1.2,0.6,54.2*,0.1,24.2,x
Cc1ccc(NC(=O)CNc2cccc(Br)c2)cc1S(=O)(=O)N1CCOCC1,5.5,15.2,x,x,20.2,x,x,x
Cc1c(Cl)cccc1N=C1SCCN1C(=O)CN1C(=O)NC2(CCCC2)C1=O,-8.9,-4.4,-5.7,x,77.6*,-8.2,45.1*,68.7*
Cc1cccc(OCC(=O)N2CCN(C(=O)CCC3CCCC3)CC2)c1,2.1,-4.6,0.4,-3.4,11.2,6.7,x,x
O=C(O)CCCCCCCCCCP(=O)(c1ccccc1)c1ccccc1,-3.1,8.4,23.0,x,-32.3,x,x,x
c1ccc(N2CCN(c3ncnc4sc5c(c34)CCC5)CC2)cc1,-0.2,13.5,2.0,-3.5,66.9*,21.1,56.2*,38.6*
CCOC(=O)CSc1nnc([C@H](Cc2ccccc2)NC(=O)OC(C)(C)C)o1,2.2,-13.9,-4.3,-2.2,-14.5,0.4,x,x
COc1ccc(CNCCC(c2ccc(F)cc2)c2ccc(OC(C)C)cc2)cc1OC (centres undefined),7.3,20.6,43.1,x,92.6*,-8.0,34.0,75.5*
CCN(CC)CCN(C(=O)c1cc2c(ccc3ccccc32)oc1=O)c1nc2cc3c(cc2s1)OCCO3,101.9*,90.8*,20.6,x,100.3*,1.7,32.6,x
Cc1nc(N2CCN(C(=O)c3cnccn3)CC2)c2c3c(sc2n1)CC(C(C)(C)C)CC3 (centres undefined),1.8,x,7.5,x,70.1*,4.8,33.5,x
Cn1c(/C(C#N)=C(\O)c2ccc([N+](=O)[O-])cc2)nc2ccccc21,-0.9,-8.5,-17.9,-9.3,85.7*,-16.2,27.2,x
COc1ccc2cc(C(=O)C3CCCN(C(=O)/C=C/c4ccccn4)C3)ccc2c1 (centres undefined),-4.5,-0.8,10.4,2.9,-20.0,1.0,x,x
CCN(c1ccccc1)S(=O)(=O)c1ccc(C(=O)N(CCCN(C)C)c2nc3c(C)cccc3s2)cc1,8.2,-13.6,38.0,x,27.4,9.3,x,x
Cc1cccc(COCC(CC(C)C)N2CCN(C(=O)c3ccc(C(F)(F)F)cc3)CCC2=O)c1 (centres undefined),8.4,-23.6,13.8,9.4,21.7,10.4,x,x
CC(C)Cn1c(=O)c(C(=O)Nc2ccccc2S(N)(=O)=O)c(O)c2ccccc21,6.0,54.0,-14.4,-6.2,63.5*,u,60.3*,26.4
COc1ccc(/C=N/OC/C(O)=C(\C#N)c2nc3ccccc3[nH]2)cc1OC,-1.2,-3.6,2.9,-3.8,72.9*,4.1,24.9,x
Cc1ccc(NC(=O)COc2ccc(C(=O)c3ccccc3)cc2)c(O)c1,-13.9,1.9,-4.0,x,28.2,11.2,x,x
CCn1c(=O)c(C(=O)Nc2ccccc2)c(O)c2ccccc21,-6.1,-17.6,0.1,x,30.5,1.8,x,x
CCc1cc2c(=O)n(Cc3ccco3)c(SCc3c(C)noc3C)nc2s1,5.1,58.9,25.6,13.8,71.8*,99.5*,66.5*,48.3*
SMILES,Beta cell apopt,CSC inhib,T cruzi inh,L major viab,Mdm2-MdmX inh,SKKanGAS inh,Mdm2 MdmX conf,FLuc counter
COc1ccc(C(=O)Nc2ccccc2C(=O)Nc2ccncc2)cc1,12.2,-6.8,u,x,5.9,-1.5,x,x
CCCCN(C)CCCNC(=O)c1cn(CC)c2ccc(S(=O)(=O)N3CCc4ccccc4C3)cc2c1=O,-1.4,x,52.5,99.2*,54.2*,3.7,24.2,x
CCOc1ccc(CCNC(=O)COC(=O)c2cccc(N(C)C)c2)cc1OCC,-0.7,x,0.3,x,-40.2,4.7,x,x
O=C(c1cccc(C(F)(F)F)c1)C1CCCN(C(=O)c2cc(C3CC3)[nH]n2)C1 (centres undefined),2.3,-7.9,6.5,x,-6.6,0.7,x,x
Cc1ccc(NC(=S)NC(=O)c2ccc(F)cc2)cc1S(=O)(=O)Nc1cccc(Cl)c1,16.4,60.2,40.4,42.6,67.4*,70.2*,54.0*,107.5*
CCc1cc2c(=O)n(Cc3ccco3)c(SCC(=O)NCC3CCCO3)nc2s1 (centres undefined),-4.0,-2.4,12.9,x,16.6,2.0,x,x
CCOC(=O)/C=c1\s/c(=C\c2c(OC)ccc3ccccc23)c(=O)n1CC(=O)NCC1CCCO1 (centres undefined),31.6,57.3,11.2,37.9,62.7*,15.9,64.7*,77.1*
COc1ccc(/C=C/C(=O)c2ccc([N+](=O)[O-])o2)cc1OC,112.0*,78.2*,45.5,x,95.6*,66.9*,92.8*,56.5*
CC(=O)Nc1ccc(S(=O)(=O)NCC(=O)OCC(=O)NC(=O)C2CCCCC2)cc1,6.4,36.1,1.0,-6.5,3.3,-4.1,x,x
COc1cc2c(cc1OC)C(COc1cccc(C(F)(F)F)c1)NCC2 (centres undefined),-2.5,13.3,30.1,x,20.2,-3.6,x,x
CCN(CCO)C(=O)c1ccc2nc(Cc3ccc(OC)cc3)oc2c1,-2.9,1.7,-16.4,x,x,-2.4,x,x
O=C(Nc1ccc(O)c2c(=O)cc(-c3ccccc3Cl)oc12)c1ccccc1Cl,-0.8,5.3,2.3,45.4,-4.2,7.3,x,x
O=C(CS(=O)CC(=O)N(c1cccc(F)c1)C(C(=O)NC1CCCCC1)c1ccco1)Nc1ccc(F)cc1 (centres undefined),-5.3,-8.2,-3.9,33.8,3.6,10.3,x,x
N#Cc1c(-c2ccccc2)c(C#N)c2nc3ccccc3n2c1N,49.3,4.5,0.2,1.8,54.7*,13.1,47.9*,48.2*
CN(C)CCCN(C(=O)c1ccc2ccccc2c1)c1nc2cc3c(cc2s1)OCO3,-20.2,5.4,29.8,x,76.6*,1.9,45.9*,60.9*
